The nature of series [1]: Stability of the compound at 200 uM after overnight incubation by spot on lawn method in the presence of chymotrypsin. Format: ADME.
Series [2] is described as follows: Stability of the compound at 150 uM after 30 mins by RP-HPLC analysis in the presence of pepsin. The following applies: 0.5 h. Format: ADME. The procedure, abridged: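 Peptide (150 µM) was incubated at 37 °C with pepsin (4% w/w) in 0.1 N HCl. Aliquots taken at 0 and 30 min were quenched into 0.1 N NaOH/70% methanol and centrifuged. Supernatant was analysed by C18 RP-HPLC (15–50% isopropanol/water, 0.05% TFA, 35 min, UV 220 nm). Fragments were identified by MALDI-TOF.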

Series [3] is described as follows: Bactericidal activity against Salmonella newport clinical isolate after 24 hrs. Format: functional, Salmonella enterica subsp. enterica serovar Newport. The following applies: Salmonella enterica. The procedure, abridged:
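For MBC, 10 µL from each clear well of the 24 h, 37 °C LB broth-dilution plate was spread on LB agar and incubated 24 h at 37 °C. MBC was the lowest concentration giving no growth on agar.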

The next series concerns Enterococcus faecalis. Kind of series: Antibacterial activity against Enterococcus faecalis ATCC 19433. It is filed as functional, organism-based.
In the next series the test system is Staphylococcus aureus. Kind of series: Antibacterial activity against Staphylococcus aureus ATCC 6538. Format: functional, organism-based.
Series [4] relates to Escherichia coli. Put plainly: Antibacterial activity against Escherichia coli MC4100 up to 250 uM after 24 hrs by liquid growth inhibition assay. It is filed as functional, organism-based. The gist of the method:
(§1)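 Liquid broth microdilution in LB. Peptide stocks were made in 20% methanol/water (1 or 2.5 mM), then serially doubled in water to final 0.01–100 or 0.5–250 µM. Inoculum was diluted to OD620 0.02–0.05. Plates ran 24 h at 37 °C and were read at OD620. MIC was the lowest concentration giving 100% growth inhibition (0.05 AU). Triplicate wells, three repeat experiments.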

Series [5] deals with Escherichia coli. Kind of series: Antibacterial activity against Escherichia coli DH5alpha up to 250 uM after 24 hrs by liquid growth inhibition assay. It is filed as functional, organism-based. To be noted: DH5[alpha]. The gist of the method:
as §1

In series [6] the test system is Salmonella enterica subsp. enterica serovar Choleraesuis. Kind of series: Antibacterial activity against Salmonella choleraesuis ATCC 10708 up to 250 uM after 24 hrs by liquid growth inhibition assay. Format: functional.
In series [7] the test system is Salmonella paratyphi. Kind of series: Antibacterial activity against Salmonella paratyphi up to 250 uM after 24 hrs by liquid growth inhibition assay. It is filed as functional, organism-based. The following applies: Salmonella enterica subsp. enterica serovar Paratyphi A.
Series [8] concerns Salmonella enterica subsp. enterica serovar Montevideo. Put plainly: Antibacterial activity against Salmonella montevideo 20 up to 250 uM after 24 hrs by liquid growth inhibition assay. Format: functional. The gist of the method: as §1
The subject of series [9] is Salmonella enterica subsp. enterica serovar Heidelberg. Put plainly: Antibacterial activity against Salmonella heidelberg ATCC 8326 up to 250 uM after 24 hrs by liquid growth inhibition assay. Format: functional. The gist of the method: as §1
The test system of series [10] is Salmonella typhimurium. Kind of series: Antibacterial activity against Salmonella Typhimurium ATCC 13311 up to 250 uM after 24 hrs by liquid growth inhibition assay. Format: functional, organism-based. To be noted: Salmonella enterica subsp. enterica serovar Typhimurium. The procedure, abridged: as §1
In series [11] the test system is Salmonella typhimurium. Put plainly: Antibacterial activity against Salmonella Typhimurium AFLB 25 up to 250 uM after 24 hrs by liquid growth inhibition assay. It is filed as functional, organism-based. The following applies: Salmonella enterica subsp. enterica serovar Typhimurium. The gist of the method: as §1
Series [12] concerns Salmonella enteritidis. Put plainly: Antibacterial activity against Salmonella enteritidis AFLB 81 up to 250 uM after 24 hrs by liquid growth inhibition assay. It is filed as functional, organism-based. The following applies: Salmonella enterica subsp. enterica serovar Enteritidis. The procedure, abridged: as §1
Series [13] has as its system Salmonella enteritidis. Kind of series: Antibacterial activity against Salmonella enteritidis AFLB 41 up to 250 uM after 24 hrs by liquid growth inhibition assay. It is filed as functional, organism-based. The following applies: Salmonella enterica subsp. enterica serovar Enteritidis. The gist of the method:
as §1

Series [14] has as its system Salmonella enteritidis. Put plainly: Antibacterial activity against Salmonella enteritidis AFLB 11 up to 250 uM after 24 hrs by liquid growth inhibition assay. Format: functional, organism-based. To be noted: Salmonella enterica subsp. enterica serovar Enteritidis. The gist of the method: as §1
Series [15] concerns Salmonella enteritidis. Kind of series: Antibacterial activity against Salmonella enteritidis ATCC 13076 up to 250 uM after 24 hrs by liquid growth inhibition assay. The following applies: Salmonella enterica subsp. enterica serovar Enteritidis. It is filed as functional, organism-based. The gist of the method:
as §1

Series [16] has as its system Salmonella enteritidis. Put plainly: Antibacterial activity against Salmonella enteritidis PT8 up to 250 uM after 24 hrs by liquid growth inhibition assay. It is filed as functional, organism-based. The following applies: Salmonella enterica subsp. enterica serovar Enteritidis. The procedure, abridged: as §1
The nature of series [17]: Antibacterial activity against Salmonella newport clinical isolate after 24 hrs by liquid growth inhibition assay. Format: functional, Salmonella enterica subsp. enterica serovar Newport. The following applies: Salmonella enterica. The gist of the method:
as §1

Series [18] concerns Salmonella enterica subsp. enterica serovar Newport. Kind of series: Inhibition of oxygen consumption in Salmonella newport clinical isolate at 30 uM after 35 mins by Gilson Clarke oxygraph analysis. It is filed as functional. The procedure, abridged:
(§2)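 Cells were held 35 min at 37 °C with peptide at the stated concentration. Respiration rate over the next 5 min was measured polarographically with a Clark electrode oxygraph at 37 °C. Results are percent of a peptide-free control; three independent experiments, mean ± SD.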

A short description of series [19]: Cytotoxicity against human MDA-MB-435 cells assessed as cell viability at 0.3 to 100 uM after 24 hrs by MTT assay. Format: cell-based. To be noted: read-out: Activity. The gist of the method:
(§3)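 MTT assay. MDA-MB-435 cells were kept in RPMI 1640 and MCF7 cells in DMEM, both with 10% FBS, penicillin and streptomycin, at 37 °C and 5% CO2. Cells were seeded at 1×10^4/well and grown 24 h. Samples came from 1 mM stocks in 10% DMSO/water, twofold diluted to 0.3125–100 µM, and applied for 24 h. MTT (5 mg/mL) was added for 3.5 h, then DMSO solubilization and A570. Viability is relative to untreated cells; triplicate, mean.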

Series [20] in a line: Cytotoxicity against human MCF7 cells assessed as cell viability at 0.3 to 100 uM after 24 hrs by MTT assay. Format: cell-based. The following applies: read-out: Activity. The gist of the method:
as §3

Series [21] is described as follows: Thermostability in boiling water after 3 hrs. Format: physicochemical. The following applies: buffer.
In series [22] the test system is Salmonella enterica subsp. enterica serovar Newport. Kind of series: Inhibition of oxygen consumption in Salmonella newport clinical isolate at 0.25 uM after 35 mins by Gilson Clarke oxygraph analysis. Format: functional. The gist of the method: as §2
Series [23] relates to Escherichia coli. Kind of series: Antibacterial activity against Escherichia coli MC4100 after 24 hrs by liquid growth inhibition assay. Format: functional. The following applies: MC4100, 24 h. The gist of the method:
as §1

Series [24] has as its system Escherichia coli. Put plainly: Antibacterial activity against Escherichia coli DH5alpha after 24 hrs by liquid growth inhibition assay. Format: functional. To be noted: DH5[alpha]. The gist of the method: as §1
The nature of series [25]: Antibacterial activity against Salmonella choleraesuis ATCC 10708 after 24 hrs by liquid growth inhibition assay. It is filed as functional, Salmonella enterica subsp. enterica serovar Choleraesuis. To be noted: Salmonella enterica, ATCC 10708, 24 h.
The subject of series [26] is Salmonella paratyphi. Kind of series: Antibacterial activity against Salmonella paratyphi after 24 hrs by liquid growth inhibition assay. Format: functional, Salmonella enterica subsp. enterica serovar Paratyphi A. To be noted: Salmonella enterica.
Series [27] concerns Salmonella typhimurium. Kind of series: Antibacterial activity against Salmonella Typhimurium AFLB 25 after 24 hrs by liquid growth inhibition assay. It is filed as functional, Salmonella enterica subsp. enterica serovar Typhimurium. To be noted: Salmonella enterica, AFLB 25, 24 h. The procedure, abridged: as §1
The test system of series [28] is Salmonella enteritidis. Put plainly: Antibacterial activity against Salmonella enteritidis AFLB 81 after 24 hrs by liquid growth inhibition assay. The following applies: Salmonella enterica, AFLB 81, 24 h. It is filed as functional, Salmonella enterica subsp. enterica serovar Enteritidis. The gist of the method: as §1
Series [29] relates to Salmonella enteritidis. Kind of series: Antibacterial activity against Salmonella enteritidis AFLB 41 after 24 hrs by liquid growth inhibition assay. Format: functional, Salmonella enterica subsp. enterica serovar Enteritidis. The following applies: Salmonella enterica, AFLB 41, 24 h. The gist of the method: as §1
Series [30] concerns Salmonella enteritidis. Put plainly: Antibacterial activity against Salmonella enteritidis AFLB 11 after 24 hrs by liquid growth inhibition assay. To be noted: Salmonella enterica, AFLB 11, 24 h. It is filed as functional, Salmonella enterica subsp. enterica serovar Enteritidis. The procedure, abridged: as §1
Series [31] relates to Salmonella enteritidis. Kind of series: Antibacterial activity against Salmonella enteritidis ATCC 13076 after 24 hrs by liquid growth inhibition assay. Format: functional, Salmonella enterica subsp. enterica serovar Enteritidis. To be noted: Salmonella enterica, ATCC 13076, 24 h. The gist of the method: as §1
Series [32] relates to Salmonella enteritidis. Kind of series: Antibacterial activity against Salmonella enteritidis PT8 after 24 hrs by liquid growth inhibition assay. It is filed as functional, Salmonella enterica subsp. enterica serovar Enteritidis. The following applies: Salmonella enterica, PT8, 24 h. The procedure, abridged: as §1
The nature of series [33]: Cytotoxicity against human MDA-MB-435 cells assessed as cell viability up to 100 uM after 24 hrs by MTT assay. To be noted: read-out: Activity. Format: cell-based. The procedure, abridged:
as §3

Series [34] can be described thus: Cytotoxicity against human MCF7 cells assessed as cell viability up to 100 uM after 24 hrs by MTT assay. The following applies: read-out: Activity. Format: cell-based. The procedure, abridged:
as §3

This is an account of results in ChEMBL document CHEMBL1944538, “Synthetic peptides derived from the sequence of a lasso peptide microcin J25 show antibacterial activity” (Bioorg Med Chem, 2012).

In brackets after ≈: the same amount, converted by molar mass. Activity calls are given as the source filed them. The rule behind the calls is not given here. Positions of bridges follow the written chain, without caps; N, C: chain ends. Residues, ends and D or L forms follow the SMILES beside them.

Take `CC[C@H](C)[C@H](NC(=O)[C@@H]1CCCN1C(=O)[C@@H](NC(=O)CNC(=O)[C@H](CCCNC(=N)N)NC(=O)CNC(=O)[C@@H](NC(=O)[C@H](Cc1ccccc1)NC(=O)[C@H](Cc1ccc(O)cc1)NC(=O)[C@@H]1CSSC[C@H](N)C(=O)NCC(=O)N[C@@H](C)C(=O)NCC(=O)N[C@@H](Cc2ccccc2)C(=O)N[C@@H](Cc2cnc[nH]2)C(=O)N[C@@H](C(C)C)C(=O)N2CCC[C@H]2C(=O)N1)C(C)C)[C@@H](C)O)C(=O)N[C@@H](CO)C(=O)N[C@@H](Cc1ccccc1)C(=O)N[C@@H](Cc1ccc(O)cc1)C(=O)NCC(=O)O` (H-CGAGFHVPCYFVGRGTPISFYG-OH; disulfide 1-9): the Stability result in series [1], in series [2] and in series [21] was “Unstable” each time. Further, the MBC in series [3] is 62.5 µM (≈ 146 µg/mL). Moreover, the result (in the series with Enterococcus faecalis; in the series with Staphylococcus aureus; in the series with Escherichia coli [4]; in the series on Escherichia coli [5]; in series [6]; in the series on Salmonella paratyphi [7]) was inactive. Besides, the outcome (in series [8]; in series [9]; in the series on Salmonella typhimurium [10]; with Salmonella typhimurium [11]; in the series with Salmonella enteritidis [12]; in the series with Salmonella enteritidis [13]) was inactive. For the same compound, the outcome in the series on Salmonella enteritidis [14], with Salmonella enteritidis [15] and in the series with Salmonella enteritidis [16] was inactive. In addition, it took 30 µM (≈ 70 µg/mL) to inhibit growth in series [17] (MIC). For the same compound, the inhibition result in series [18] was “inactive”. In addition, the viability at 24 h, up to 100 µM in [19] and in series [20] was > 90% throughout.

Take `CC[C@H](C)[C@H](NC(=O)CNC(=O)[C@@H](NC(=O)[C@H](Cc1ccccc1)NC(=O)[C@H](Cc1ccc(O)cc1)NC(=O)[C@@H]1CCC(=O)NCC(=O)NCC(=O)N[C@@H](C)C(=O)NCC(=O)N[C@@H](Cc2cnc[nH]2)C(=O)N[C@@H](C(C)C)C(=O)N2CCC[C@H]2C(=O)N1)C(C)C)C(=O)NCC(=O)N[C@H](C(=O)N1CCC[C@H]1C(=O)N[C@H](C(=O)N[C@@H](CO)C(=O)N[C@@H](Cc1ccccc1)C(=O)N[C@@H](Cc1ccc(O)cc1)C(=O)NCC(=O)O)[C@@H](C)CC)[C@@H](C)O` [MICROCIN J25] (GGAGHVPEYFVGIGTPISFYG-OH; lactam N-8): the inhibition entry in series [22] is “Active”. For the same compound, the minimal inhibitory concentration (MIC) against Escherichia coli [23] turned out to be 5 µM (≈ 10.5 µg/mL); against Escherichia coli [24], 5 µM (≈ 10.5 µg/mL); in [25], 1.5 µM (≈ 3.16 µg/mL); against Salmonella paratyphi [26], 1.5 µM (≈ 3.16 µg/mL); in the series with Salmonella typhimurium [27], 2.8 µM (≈ 5.9 µg/mL); with Salmonella enteritidis [28], 1.7 µM (≈ 3.58 µg/mL). Also, the MIC with Salmonella enteritidis [29] was 1.6 µM (≈ 3.37 µg/mL); in the series with Salmonella enteritidis [30], 2 µM (≈ 4.21 µg/mL); in the series with Salmonella enteritidis [31] it was 1.8 µM (≈ 3.79 µg/mL); against Salmonella enteritidis [32], 1.5 µM (≈ 3.16 µg/mL); in [17] it was 0.5 µM (≈ 1.05 µg/mL). The result (in series [8]; in series [9]; in the series on Salmonella typhimurium [10]) was inactive. Further, the viability at 24 h in [33] and in [34] was > 80% each time.
